# Test results: ChEMBL document CHEMBL3244382, “Structural requirements for antileukemic activity among the naturally occurring and semisynthetic maytansinoids” (J Med Chem, 1978)
# The source made the active and inactive calls.
# Key:
# Mus musculus [1] = assay: Toxicity in PS mouse allografted with mouse P388 cells assessed as change in body weight at 3.1 ug/kg relative to control; assay type: organism-based; settings: in vivo, 0.0031 mg/kg
# In short: (§1)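 P388 (PS) leukemia in mice, 6 mice per dose group. Weight change is the difference in grams between treated and control animals. Survivors are recorded on toxicity day, normally 4 days after the first injection.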
# Mus musculus [2] = assay: Toxicity in PS mouse allografted with mouse P388 cells assessed as change in body weight at 1.6 ug/kg relative to control; assay type: organism-based; settings: in vivo, 0.0016 mg/kg; in short: as §1
# Mus musculus [3] = assay: Toxicity in PS mouse allografted with mouse P388 cells assessed as survival at 50 ug/kg after 4 days; assay type: organism-based; settings: in vivo, 0.05 mg/kg, 96 h
# In short: (§2)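 PS (P388) leukemic mice, six started per dose group. Toxicity scored as survivors on the toxicity day over the number of mice started. The toxicity day is normally 4 days after the first injection.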
# Mus musculus [4] = assay: Toxicity in PS mouse allografted with mouse P388 cells assessed as survival at 100 ug/kg after 4 days; assay type: organism-based; settings: in vivo, 0.1 mg/kg, 96 h; in short: as §2
# Mus musculus [5] = assay: Toxicity in PS mouse allografted with mouse P388 cells assessed as survival at 25 ug/kg after 4 days; assay type: organism-based; settings: in vivo, 0.025 mg/kg, 96 h; in short: as §2
# Mus musculus [6] = assay: Toxicity in PS mouse allografted with mouse P388 cells assessed as survival at 12.5 ug/kg after 4 days; assay type: organism-based; settings: in vivo, 0.0125 mg/kg, 96 h; in short: as §2
# Mus musculus [7] = assay: Toxicity in PS mouse allografted with mouse P388 cells assessed as survival at 6.2 ug/kg after 4 days; assay type: organism-based; settings: in vivo, 0.0062 mg/kg, 96 h; in short: as §2
# Mus musculus [8] = assay: Toxicity in PS mouse allografted with mouse P388 cells assessed as survival at 3.1 ug/kg after 4 days; assay type: organism-based; settings: in vivo, 0.0031 mg/kg, 96 h; in short: as §2
# Mus musculus [9] = assay: Toxicity in PS mouse allografted with mouse P388 cells assessed as survival at 1.6 ug/kg after 4 days; assay type: organism-based; settings: in vivo, 0.0016 mg/kg, 96 h; in short: as §2
# Mus musculus [10] = assay: Toxicity in PS mouse allografted with mouse P388 cells assessed as survival at 200 ug/kg after 4 days; assay type: organism-based; settings: in vivo, 0.2 mg/kg, 96 h; in short: as §2
# Mus musculus [11] = assay: Toxicity in PS mouse allografted with mouse P388 cells assessed as survival at 400 ug/kg after 4 days; assay type: organism-based; settings: in vivo, 0.4 mg/kg, 96 h; in short: as §2
# Mus musculus [12] = assay: Toxicity in PS mouse allografted with mouse P388 cells assessed as change in body weight at 100 ug/kg relative to control; assay type: organism-based; settings: in vivo, 0.1 mg/kg; in short: as §1
# Mus musculus [13] = assay: Toxicity in PS mouse allografted with mouse P388 cells assessed as change in body weight at 50 ug/kg relative to control; assay type: organism-based; settings: in vivo, 0.05 mg/kg; in short: as §1
# Mus musculus [14] = assay: Toxicity in PS mouse allografted with mouse P388 cells assessed as change in body weight at 25 ug/kg relative to control; assay type: organism-based; settings: in vivo, 0.025 mg/kg; in short: as §1
# Mus musculus [15] = assay: Toxicity in PS mouse allografted with mouse P388 cells assessed as change in body weight at 12.5 ug/kg relative to control; assay type: organism-based; settings: in vivo, 0.0125 mg/kg; in short: as §1
# Mus musculus [16] = assay: Toxicity in PS mouse allografted with mouse P388 cells assessed as change in body weight at 6.2 ug/kg relative to control; assay type: organism-based; settings: in vivo, 0.0062 mg/kg; in short: as §1
# Mus musculus [17] = assay: Toxicity in PS mouse allografted with mouse P388 cells assessed as change in body weight at 200 ug/kg relative to control; assay type: organism-based; settings: in vivo, 0.2 mg/kg; in short: as §1
# Mus musculus [18] = assay: Toxicity in PS mouse allografted with mouse P388 cells assessed as change in body weight at 400 ug/kg relative to control; assay type: organism-based; settings: in vivo, 0.4 mg/kg; in short: as §1
# P388 [19] = assay: Antitumor activity against mouse P388 cells allografted in PS mouse assessed as median survival time at 100 ug/kg relative to control; assay type: functional
# In short: (§3)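 P388 leukemia (PS) in mice, six mice started per dose group. Read-out is T/C: median survival time of the treated group divided by that of the untreated control group, expressed as a percent. The NIH protocol counts a compound as active when T/C > 125%.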
# P388 [20] = assay: Antitumor activity against mouse P388 cells allografted in PS mouse assessed as median survival time at 50 ug/kg relative to control; assay type: functional; in short: as §3
# P388 [21] = assay: Antitumor activity against mouse P388 cells allografted in PS mouse assessed as median survival time at 25 ug/kg relative to control; assay type: functional; in short: as §3
# P388 [22] = assay: Antitumor activity against mouse P388 cells allografted in PS mouse assessed as median survival time at 12.5 ug/kg relative to control; assay type: functional; in short: as §3
# P388 [23] = assay: Antitumor activity against mouse P388 cells allografted in PS mouse assessed as median survival time at 6.2 ug/kg relative to control; assay type: functional; in short: as §3
# P388 [24] = assay: Antitumor activity against mouse P388 cells allografted in PS mouse assessed as median survival time at 3.1 ug/kg relative to control; assay type: functional; in short: as §3
# P388 [25] = assay: Antitumor activity against mouse P388 cells allografted in PS mouse assessed as median survival time at 1.6 ug/kg relative to control; assay type: functional; in short: as §3
# P388 [26] = assay: Antitumor activity against mouse P388 cells allografted in PS mouse assessed as median survival time at 200 ug/kg relative to control; assay type: functional; in short: as §3
# P388 [27] = assay: Antitumor activity against mouse P388 cells allografted in PS mouse assessed as median survival time at 400 ug/kg relative to control; assay type: functional; in short: as §3
# KB = assay: Cytotoxicity against human KB cells; assay type: functional; settings: read-out: ED50 (the source's name)
# Tubulin (Homo sapiens) = Tubulin (Homo sapiens) (UniProt P68371+Q9H4B7+P0DPH7+P68366+Q13509+Q71U36+P04350+Q3ZCM7+P07437+P68363+Q9BQE3+Q6PEY2+Q13885+Q9BVA1+Q9BUF5); assay: Inhibition of brain tubulin polymerization (unknown origin) at 37 degC by spectrophotometry
# Paracentrotus lividus = assay: Antimitotic activity against sea urchin eggs assessed as drug level causing inhibition of mitosis; assay type: functional; settings: Egg
SMILES,Activity (Mus musculus [1]) [g],Activity (Mus musculus [2]) [g],Activity (Mus musculus [3]),Activity (Mus musculus [4]),Activity (Mus musculus [5]),Activity (Mus musculus [6]),Activity (Mus musculus [7]),Activity (Mus musculus [8]),Activity (Mus musculus [9]),Activity (Mus musculus [10]),Activity (Mus musculus [11]),Activity (Mus musculus [12]) [g],Activity (Mus musculus [13]) [g],Activity (Mus musculus [14]) [g],Activity (Mus musculus [15]) [g],Activity (Mus musculus [16]) [g],Activity (Mus musculus [17]) [g],Activity (Mus musculus [18]) [g],T/C (P388 [19]) [%],T/C (P388 [20]) [%],further results
COc1cc2cc(c1Cl)N(C)C(=O)C[C@H](OC(=O)[C@H](C)N(C)C(=O)C(C)C)[C@]1(C)O[C@H]1[C@H](C)[C@@H]1C[C@@](OC)(NC(=O)O1)[C@H](OC)/C=C/C=C(\C)C2,-1.1,-1.8,Non-toxic,Non-toxic,Non-toxic,Non-toxic,Non-toxic,Non-toxic,Non-toxic,Non-toxic,Non-toxic,-1,-2,-0.5,-2.1,-0.6,-0.9,-3,99,99,T/C (P388 [21]): 96%; T/C (P388 [22]): 99%; T/C (P388 [23]): 100%; T/C (P388 [24]): 99%; T/C (P388 [25]): 101%; T/C (P388 [26]): 100%; T/C (P388 [27]): 136%; EC50 (KB): 0.16 ng/mL; inhibition (Tubulin (Homo sapiens)): Active; Activity (Paracentrotus lividus): 1 ×10⁻⁸ mol/L
CCO[C@]12C[C@H](OC(=O)N1)[C@@H](C)[C@@H]1O[C@@]1(C)[C@@H](OC(=O)[C@H](C)N(C)C(C)=O)CC(=O)N(C)c1cc(cc(OC)c1Cl)C/C(C)=C/C=C/[C@H]2OC,-0.7,-0.1,Non-toxic,Non-toxic,Non-toxic,Non-toxic,Non-toxic,Non-toxic,Non-toxic,Non-toxic,Non-toxic,-2,-0.8,-0.3,-0.3,-1.3,0.3,-0.6,105,98,T/C (P388 [21]): 116%; T/C (P388 [22]): 101%; T/C (P388 [23]): 99%; T/C (P388 [24]): 99%; T/C (P388 [25]): 99%; T/C (P388 [26]): 98%; T/C (P388 [27]): 100%; EC50 (KB): 11 ng/mL; inhibition (Tubulin (Homo sapiens)): Active; Activity (Paracentrotus lividus): 1 ×10⁻⁷ mol/L
